One block for each molecule: values may come before it. *1 amine or outer side, *2 acyl side, *3 side chain or, on linkers, in order; H or OH if unused. Where a SMILES comes first, the peptide text is derived from it. [ ]: non-standard residue; d: D form. The star is where a group is joined. ξ: configuration not given here. LeuΨ(ξCHOHCH2)Val = CC(C)C[C@H](N[*:1])C(O)C[C@H](C(=O)[*:2])C(C)C; Boc = CC(C)(C)OC(=O)*; Piv = CC(C)(C)C(=O)*
Tests used:
Renin = biological target: T1, Renin (Homo sapiens, UniProt P00797); test: In vitro inhibition of purified Human kidney renin (250 pg/mL) incubated with angiotensinogen at pH 7.2
T1 sequence (P00797 whole entry): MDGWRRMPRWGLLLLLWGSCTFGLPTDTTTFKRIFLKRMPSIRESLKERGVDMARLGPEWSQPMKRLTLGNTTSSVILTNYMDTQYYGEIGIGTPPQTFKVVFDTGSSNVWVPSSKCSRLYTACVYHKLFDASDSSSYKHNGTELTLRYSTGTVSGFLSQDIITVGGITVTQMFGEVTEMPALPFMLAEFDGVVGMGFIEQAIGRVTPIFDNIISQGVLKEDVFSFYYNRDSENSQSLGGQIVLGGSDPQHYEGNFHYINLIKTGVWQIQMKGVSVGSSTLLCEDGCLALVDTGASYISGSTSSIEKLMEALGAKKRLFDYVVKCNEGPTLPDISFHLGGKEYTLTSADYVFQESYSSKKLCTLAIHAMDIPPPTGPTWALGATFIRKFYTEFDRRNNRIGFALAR
Summary of the method: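 Purified human kidney renin at 250 pg/mL, incubated at 37 °C with human angiotensinogen at pH 7.2.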

Monkey [1] = test: Reduction of blood pressure measured 60 min after administration of compound(dose 10mg/kg, po); type: functional
Summary of the method: (§1)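 Salt-depleted marmosets given a single intravenous or oral dose. Blood pressure change recorded in mmHg at 30, 60 and 120 min after dosing.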

Monkey [2] = test: Reduction of blood pressure measured 30 min after administration of compound(dose 1 mg/kg, iv); type: functional; summary of the method: as §1
Monkey [3] = test: Reduction of blood pressure measured 30 min after administration of compound(dose 10mg/kg, po); type: functional; summary of the method: as §1
Monkey [4] = test: Reduction of blood pressure measured 30 min after administration of compound(dose 1 mg/kg, p.o.); type: functional; conditions: route oral; summary of the method: as §1
Monkey [5] = test: Reduction of blood pressure measured 120 min after administration of compound(dose 3 mg/kg, po); type: functional; summary of the method: as §1
Monkey [6] = test: Reduction of blood pressure measured 120 min after administration of compound(dose 1 mg/kg, p.o.); type: functional; conditions: route oral; summary of the method: as §1
Monkey [7] = test: Reduction of blood pressure measured 60 min after administration of compound(dose 1 mg/kg, p.o.); type: functional; conditions: route oral; summary of the method: as §1
Monkey [8] = test: Reduction of blood pressure measured 120 min after administration of compound(dose 0.1 mg/kg, iv); type: functional; summary of the method: as §1
Monkey [9] = test: Reduction of blood pressure measured 60 min after administration of compound(dose 3 mg/kg, po); type: functional; summary of the method: as §1
Monkey [10] = test: Reduction of blood pressure measured 60 min after administration of compound(dose 1 mg/kg, iv); type: functional; summary of the method: as §1
Monkey [11] = test: Reduction of blood pressure measured 30 min after administration of compound(dose 3mg/kg, po); type: functional; summary of the method: as §1
Monkey [12] = test: Reduction of blood pressure measured 120 min after administration of compound(dose 1 mg/kg, iv); type: functional; summary of the method: as §1
Cathepsin D = biological target: T2, Cathepsin D (Bos taurus, UniProt P80209); test: In vitro inhibition of bovine cathepsin D
T2 sequence (P80209 whole entry): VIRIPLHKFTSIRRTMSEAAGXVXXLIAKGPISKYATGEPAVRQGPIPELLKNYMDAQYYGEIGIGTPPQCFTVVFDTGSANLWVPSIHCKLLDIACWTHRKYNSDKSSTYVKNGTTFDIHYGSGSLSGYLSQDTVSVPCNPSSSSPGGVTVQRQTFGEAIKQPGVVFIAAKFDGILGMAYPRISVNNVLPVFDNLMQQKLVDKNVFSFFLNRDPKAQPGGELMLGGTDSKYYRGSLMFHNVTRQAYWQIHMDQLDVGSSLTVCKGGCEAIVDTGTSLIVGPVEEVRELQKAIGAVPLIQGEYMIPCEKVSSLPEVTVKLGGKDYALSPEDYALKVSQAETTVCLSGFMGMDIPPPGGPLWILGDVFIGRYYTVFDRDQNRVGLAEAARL

Monkey [13] = test: Reduction of blood pressure measured 30 min after administration of compound(dose 0.1 mg/kg, iv); type: functional; summary of the method: as §1
Monkey [14] = test: Reduction of blood pressure measured 60 min after administration of compound(dose 0.1 mg/kg, iv); type: functional; summary of the method: as §1
Monkey [15] = test: Reduction of blood pressure measured 120 min after administration of compound(dose 10 mg/kg, po); type: functional; summary of the method: as §1

IC50 (Renin): 4 nM
Structure (SMILES): CCCCNC(=O)[C@@H](CC(O)[C@H](CC1CCCCC1)NC(=O)[C@H](Cc1cnc[nH]1)NC(=O)[C@@H](CSC(C)(C)C)Cc1ccccc1)C(C)C (stereo not given in full)

IC50 (Renin): 15 nM
Structure (SMILES): CC[C@H](C)[C@H](NC(=O)[C@@H](CC(O)[C@H](CC(C)C)NC(=O)[C@H](Cc1cnc[nH]1)NC(=O)[C@H](Cc1ccccc1)NC(=O)OC(C)(C)C)C(C)C)C(=O)N[C@@H](Cc1cnc[nH]1)C(N)=O (stereo not given in full) (Boc-FH[LeuΨ(ξCHOHCH2)Val]IH-NH2)

IC50 (Renin): 20 nM
Structure (SMILES): CC[C@H](C)[C@H](NC(=O)[C@@H](CC(O)[C@H](CC(C)C)NC(=O)[C@H](Cc1cnc[nH]1)NC(=O)C(C)(OC(=O)C(C)(C)C)c1ccccc1)C(C)C)C(=O)N[C@@H](Cc1cnc[nH]1)C(N)=O (stereo not given in full)

IC50 (Renin): 20 nM
Structure (SMILES): CCCCNC(=O)[C@@H](CC(O)[C@H](CC(C)C)NC(=O)[C@H](Cc1cnc[nH]1)NC(=O)C(C)(OC(=O)C(C)(C)C)c1ccccc1)C(C)C (stereo not given in full)

IC50 (Renin): 7 nM
Structure (SMILES): CCCCNC(=O)[C@@H](CC(O)[C@H](CC1CCCCC1)NC(=O)[C@H](Cc1c[nH]cn1)NC(=O)C(C)(OC(=O)C(C)(C)C)c1ccccc1)C(C)C (stereo not given in full)

More lines, now with the values behind:

Structure (SMILES): CC[C@H](C)[C@H](NC(=O)[C@@H](CC(O)[C@H](CC(C)C)NC(=O)[C@H](Cc1c[nH]cn1)NC(=O)[C@H](Cc1ccccc1)NC(=O)C(C)(C)C)C(C)C)C(=O)N[C@@H](Cc1c[nH]cn1)C(N)=O (stereo not given in full) (Piv-FH[LeuΨ(ξCHOHCH2)Val]IH-NH2)
IC50 (Renin): 20 nM

Structure (SMILES): CCCCNC(=O)[C@@H](CC(O)[C@H](CC1CCCCC1)NC(=O)[C@H](Cc1c[nH]cn1)NC(=O)C(CC(=O)C(C)(C)C)Cc1ccccc1)C(C)C (stereo not given in full)
IC50 (Renin): 6 nM

Structure (SMILES): CCCCNC(=O)[C@@H](CC(O)[C@H](CC1CCCCC1)NC(=O)[C@H](Cc1c[nH]cn1)NC(=O)[C@H](Cc1ccccc1)C[S+]([O-])C(C)(C)C)C(C)C (stereo not given in full)
IC50 (Renin): 2 nM

Structure (SMILES): CCCCNC(=O)[C@@H](CC(O)[C@H](CC1CCCCC1)NC(=O)[C@H](Cc1c[nH]cn1)NC(=O)C(Cc1ccccc1)CS(=O)(=O)C(C)(C)C)C(C)C (stereo in doubt; 8i)
Delta blood pressure (Monkey [1]): -23 mmHg | Delta blood pressure (Monkey [2]): -17 mmHg | Delta blood pressure (Monkey [3]): -18 mmHg | Delta blood pressure (Monkey [4]): 0 mmHg | Delta blood pressure (Monkey [5]): -8 mmHg | Delta blood pressure (Monkey [6]): -6 mmHg | Delta blood pressure (Monkey [7]): -5 mmHg | Delta blood pressure (Monkey [8]): -1 mmHg | Delta blood pressure (Monkey [9]): -10 mmHg | Delta blood pressure (Monkey [10]): -13 mmHg | Delta blood pressure (Monkey [11]): -6 mmHg | Delta blood pressure (Monkey [12]): -12 mmHg | IC50 (Cathepsin D): 3200 nM | Delta blood pressure (Monkey [13]): -13 mmHg | Delta blood pressure (Monkey [14]): -5 mmHg | Delta blood pressure (Monkey [15]): -23 mmHg

Structure (SMILES): CCCCNC(=O)[C@@H](CC(O)[C@H](CC1CCCCC1)NC(=O)[C@H](Cc1cnc[nH]1)NC(=O)C(Cc1ccccc1)CP(=O)(OCC)OCC)C(C)C (stereo not given in full)
IC50 (Renin): 4 nM
